Laboratory results taken from ChEMBL document CHEMBL6071158, “Design, synthesis, and in vitro biological evaluation of meta-sulfonamidobenzamide-based antibacterial LpxH inhibitors” (Eur J Med Chem, 2024).
Converted amounts (≈) assume the structure as drawn.

Experiments:
Escherichia coli [1] = test: Inhibition of Escherichia coli LpXH enzyme at 100 nM by colorimetric coupled enzymatic analysis relative to control
How it was run: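 AaLpxE-coupled assay: E. coli LpxH 0.1 nM and UDP-DAGn 20 µM (final) in 20 mM Tris-HCl pH 8.0, BSA, 0.02 % Triton X-100, 1 mM MnCl₂, 1 mM DTT, 10 % DMSO; inhibitor pre-incubated with enzyme 10 min, reaction 30 min at 37 °C, EDTA quench, then LpxE 30 min; released phosphate by malachite green at 620 nm vs phosphate standard; triplicate.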

Escherichia coli [2] = test: Antibacterial activity against wild type Escherichia coli ATCC 25922 incubated for 16 to 20 hrs by Mueller-Hinton broth based two-fold serial dilution method; type: functional; settings: time 16-20 hrs
Escherichia coli [3] = test: Antibacterial activity against efflux pump-deficient delta tolC Escherichia coli ATCC 25922 assessed as bacterial growth inhibition incubated for 16 to 20 hrs by Mueller-Hinton broth based two-fold serial dilution method; type: functional; settings: time 16-20 hrs
[4] = Hemolysis activity in human RBC cells assessed as effect on hemolysis relative to control; type: toxicity, cell-based, Erythrocyte; settings: human red blood cells, read-out: Activity
[5] = Cytotoxicity against human HepG2 cells assessed as inhibition of cells incubated for 72 hrs by fluorometric microculture analysis; type: toxicity, cell-based
How it was run: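 HepG2 (mycoplasma-free, ≤20 passages, DMEM + 10 % FBS + pen/strep) seeded 4000/well, cultured overnight, then exposed 72 h at 37 °C, 5 % CO₂ to nine two-fold dilutions in duplicate, top 100 µM. Viability by fluorescein diacetate hydrolysis (0.5 µg/ml FDA, 50 min, ex 475/em 520 nm); survival index vs control; IC50 by non-linear regression of log concentration-effect curves. Bortezomib 2 µM positive control.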

hERG (KCNH2) [6] = target: T1, hERG (KCNH2) (Homo sapiens, UniProt Q12809); test: Inhibition of hERG expressed in CHO cells at 10 uM by automated patch clamp analysis relative to control; type: toxicity, cell-based; settings: CHO cells that express hERG
How it was run: (§1)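 Stably expressing CHO-KV11.1 cells, automated whole-cell population patch clamp (10 cells) at 22 °C; vehicle baseline (0.43 % DMSO) then two cumulatively rising concentrations, 30 s exposure. Holding −80 mV, steps in 10 mV increments to 50 mV for 5 s, tail current at −50 mV (peak in first 90 ms, leak-subtracted); protocol every 150 s; triplicate, mean ± SEM.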

hERG (KCNH2) [7] = target: T1, hERG (KCNH2); test: Inhibition of hERG expressed in CHO cells at 30 uM by automated patch clamp analysis relative to control; type: toxicity, cell-based; settings: CHO cells that express hERG; how it was run: as §1
Klebsiella pneumoniae [8] = test: Antibacterial activity against wild type Klebsiella pneumoniae ATCC 13883 assessed as of bacterial growth incubated for 16 to 20 hrs by Mueller-Hinton broth based two-fold serial dilution method
Escherichia coli [9] = test: Antibacterial activity against efflux-defective Escherichia coli delta tolC ATCC 25922; type: functional
Escherichia coli [10] = test: Antibacterial activity against Escherichia coli ATCC 25922 assessed as viable colonies measured after 18 to 20 hrs by Mueller-Hinton II broth assay; type: functional; settings: time 18-20 hrs
Klebsiella pneumoniae [11] = test: Antibacterial activity against Klebsiella pneumonia ATCC 13883 assessed as viable colonies measured after 18 to 20 hrs by Mueller-Hinton II broth assay; type: functional; settings: time 18-20 hrs

T1 sequence (Q12809 whole entry): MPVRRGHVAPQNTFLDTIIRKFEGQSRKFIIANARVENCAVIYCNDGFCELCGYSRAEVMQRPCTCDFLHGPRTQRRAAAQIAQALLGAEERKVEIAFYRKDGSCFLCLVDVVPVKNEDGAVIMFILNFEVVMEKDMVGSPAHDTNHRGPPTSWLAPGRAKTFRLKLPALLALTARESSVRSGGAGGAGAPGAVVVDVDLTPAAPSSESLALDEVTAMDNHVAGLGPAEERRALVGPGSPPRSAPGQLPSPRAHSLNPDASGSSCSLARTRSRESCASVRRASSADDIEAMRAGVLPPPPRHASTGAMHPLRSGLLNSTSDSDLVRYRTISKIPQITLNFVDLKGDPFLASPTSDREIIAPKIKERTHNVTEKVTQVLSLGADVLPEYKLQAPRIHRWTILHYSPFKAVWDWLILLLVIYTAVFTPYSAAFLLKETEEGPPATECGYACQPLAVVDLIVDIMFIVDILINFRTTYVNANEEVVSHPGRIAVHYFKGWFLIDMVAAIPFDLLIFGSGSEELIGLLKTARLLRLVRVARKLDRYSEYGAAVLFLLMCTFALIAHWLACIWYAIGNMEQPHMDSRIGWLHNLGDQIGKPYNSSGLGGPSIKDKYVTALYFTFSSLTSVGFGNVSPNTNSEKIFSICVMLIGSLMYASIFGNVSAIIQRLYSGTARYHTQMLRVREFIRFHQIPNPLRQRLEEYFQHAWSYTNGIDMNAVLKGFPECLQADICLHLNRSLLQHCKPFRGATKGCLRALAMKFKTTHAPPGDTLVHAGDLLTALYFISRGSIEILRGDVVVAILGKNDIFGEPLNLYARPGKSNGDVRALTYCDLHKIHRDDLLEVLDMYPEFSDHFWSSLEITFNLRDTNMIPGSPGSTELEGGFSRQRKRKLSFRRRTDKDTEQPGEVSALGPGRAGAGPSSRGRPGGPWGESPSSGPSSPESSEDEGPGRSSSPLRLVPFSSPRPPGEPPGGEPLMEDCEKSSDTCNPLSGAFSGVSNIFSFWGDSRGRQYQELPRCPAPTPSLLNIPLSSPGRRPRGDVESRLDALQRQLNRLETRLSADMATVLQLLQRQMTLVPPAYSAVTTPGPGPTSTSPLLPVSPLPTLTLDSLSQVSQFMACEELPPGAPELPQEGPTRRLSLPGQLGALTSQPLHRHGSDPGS

Row | SMILES | inhibition (Escherichia coli [1]) [%] | MIC (Escherichia coli [2]) [µg/mL] | MIC (Escherichia coli [3]) [µg/mL] | MIC (Klebsiella pneumoniae [8]) [µg/mL] | MIC (Escherichia coli [9]) [µg/mL] | MIC (Escherichia coli [10]) [µg/mL] | MIC (Klebsiella pneumoniae [11]) [µg/mL] | hemolysis [4] [%] | IC50 at 72 h [5] [µM] | inhibition at 10 µM (hERG (KCNH2) [6]) [%] | inhibition at 30 µM (hERG (KCNH2) [7]) [%]
1 | Cc1cc(C#N)nc(N2CCN(S(=O)(=O)c3ccc(NC(=O)c4cc(NS(C)(=O)=O)cc(N5CC(CN)C5)c4)cc3)CC2)n1 | 92 | 64 (≈ 100 µM) | 0.25 (≈ 0.391 µM) | 32 (≈ 50 µM) | – | – | – | 0.12 | > 100 | 5 | 9
2 | Cc1cc(C#N)nc(N2CCN(S(=O)(=O)c3ccc(NC(=O)c4cc(Cl)nc(NS(C)(=O)=O)c4)cc3)CC2)n1 | 54 | 8 (≈ 13.5 µM) | ≤ 0.125 | 4 (≈ 6.77 µM) | – | – | – | 0.02 | > 50 | 2 | 0
3 | CC(=O)N1CCc2cc(S(=O)(=O)N3CCN(c4cccc(C(F)(F)F)c4)CC3)ccc21 | – | – | – | – | 0.25 (≈ 0.551 µM) | – | – | – | – | – | –
4 | Cc1cc(C#N)nc(N2CCN(S(=O)(=O)c3ccc(NC(=O)c4cccc(NS(C)(=O)=O)c4)cc3)CC2)n1 | 75 | 4 (≈ 7.2 µM) | 0.125 (≈ 0.225 µM) | 2 (≈ 3.6 µM) | – | – | – | 0.05 | – | 3 | 12
5 | Cc1cc(C#N)nc(N2CCN(S(=O)(=O)c3ccc(NC(=O)c4cc(CNCCCN)cc(NS(C)(=O)=O)c4)cc3)CC2)n1 | 63 | 8 (≈ 12.5 µM) | 0.5 (≈ 0.779 µM) | 4 (≈ 6.23 µM) | – | – | – | 0.08 | > 100 | 3 | 9
6 | Cc1cc(C#N)nc(N2CCN(S(=O)(=O)c3ccc(NC(=O)c4cc(NS(C)(=O)=O)nc(N5CC(CN)C5)c4)cc3)CC2)n1 | 80 | 8 (≈ 12.5 µM) | 0.5 (≈ 0.78 µM) | 4 (≈ 6.24 µM) | – | – | – | 0.12 | > 100 | 1 | 0
7 | NC(=O)[C@H]1CC[C@H](C(F)(F)c2cc(Cl)nc(N3CCN(S(=O)(=O)c4ccc(N5C[C@@H](N)CC5=O)cc4)CC3)c2)CC1 | – | 0.3 (≈ 0.491 µM) | – | – | – | – | – | – | – | – | –
8 | Cc1cc(C#N)nc(N2CCN(S(=O)(=O)c3ccc(NC(=O)c4cc(C=C5CNC5)cc(NS(C)(=O)=O)c4)cc3)CC2)n1 | 86 | 64 (≈ 103 µM) | 0.5 (≈ 0.803 µM) | 16 (≈ 25.7 µM) | – | – | – | 0.17 | > 100 | 4 | 24

Further compounds by falling MIC (Escherichia coli [2]), results first:

Row | inhibition (Escherichia coli [1]) [%] | MIC (Escherichia coli [2]) [µg/mL] | MIC (Escherichia coli [3]) [µg/mL] | MIC (Klebsiella pneumoniae [8]) [µg/mL] | MIC (Escherichia coli [9]) [µg/mL] | MIC (Escherichia coli [10]) [µg/mL] | MIC (Klebsiella pneumoniae [11]) [µg/mL] | SMILES | hemolysis [4] [%] | IC50 at 72 h [5] [µM] | inhibition at 10 µM (hERG (KCNH2) [6]) [%] | inhibition at 30 µM (hERG (KCNH2) [7]) [%]
9 | – | 64 (≈ 110 µM) | – | – | – | – | – | CS(=O)(=O)Nc1ccccc1C(=O)Nc1ccc(S(=O)(=O)N2CCN(c3cc(Cl)cc(Cl)c3)CC2)cc1 | – | – | – | –
10 | – | 64 (≈ 107 µM) | 0.125 (≈ 0.209 µM) | – | – | – | – | CN(c1cccc(C(=O)Nc2ccc(S(=O)(=O)N3CCN(c4cc(Cl)cc(Cl)c4)CC3)cc2)c1)S(C)(=O)=O | – | – | – | –
11 | 89 | 16 (≈ 24.5 µM) | 0.25 (≈ 0.382 µM) | 4 (≈ 6.12 µM) | – | – | – | Cc1cc(C#N)nc(N2CCN(S(=O)(=O)c3ccc(NC(=O)c4cc(CN5CC(CN)C5)cc(NS(C)(=O)=O)c4)cc3)CC2)n1 | 0.06 | – | 4 | 7
12 | – | 4 (≈ 6.85 µM) | 0.125 (≈ 0.214 µM) | – | – | – | – | CS(=O)(=O)Nc1cccc(C(=O)Nc2ccc(S(=O)(=O)N3CCN(c4cc(Cl)cc(Cl)c4)CC3)cc2)c1 | – | – | – | –
13 | 71 | 2 (≈ 2.99 µM) | ≤ 0.125 | 0.5 (≈ 0.749 µM) | – | – | – | Cc1cc(C#N)nc(N2CCN(S(=O)(=O)c3ccc(NC(=O)c4cc(CN5CC(CN)C5)ccc4N(C)S(C)(=O)=O)cc3)CC2)n1 | 0.13 | 54 | 5 | 16
14 | 100 | 2 (≈ 2.99 µM) | ≤ 0.125 | 0.5 (≈ 0.749 µM) | – | 2 (≈ 2.99 µM) | 0.5 (≈ 0.749 µM) | Cc1cc(C#N)nc(N2CCN(S(=O)(=O)c3ccc(NC(=O)c4cc(CNC[C@H]5C[C@@H]5N)ccc4N(C)S(C)(=O)=O)cc3)CC2)n1 | 0.35 | 47 | 9 | 28
15 | 100 | 2 (≈ 3.51 µM) | ≤ 0.125 | 2 (≈ 3.51 µM) | – | – | – | Cc1cc(C#N)nc(N2CCN(S(=O)(=O)c3ccc(NC(=O)c4ccccc4N(C)S(C)(=O)=O)cc3)CC2)n1 | 0.05 | 29 | 14 | 24
16 | 69 | 2 (≈ 3.05 µM) | ≤ 0.125 | 1 (≈ 1.52 µM) | – | – | – | Cc1cc(C#N)nc(N2CCN(S(=O)(=O)c3ccc(NC(=O)c4cc(CNCCCN)ccc4N(C)S(C)(=O)=O)cc3)CC2)n1 | 0.06 | 55 | 4 | 11
17 | – | 1 (≈ 1.67 µM) | – | – | – | – | – | CN(c1ccccc1C(=O)Nc1ccc(S(=O)(=O)N2CCN(c3cc(Cl)cc(Cl)c3)CC2)cc1)S(C)(=O)=O | – | – | – | –
